# Measured values from ChEMBL document CHEMBL1134546, “Structure-based design, synthesis, and biological evaluation of conformationally restricted novel 2-alkylthio-6-[1-(2,6-difluorophenyl)alkyl]-3,4-dihydro-5-alkylpyrimidin-4(3H)-ones as non-nucleoside inhibitors of HIV-1 reverse transcriptase” (J Med Chem, 2001).
# Tested on: Human immunodeficiency virus 1
# Assay: Effective concentration against HIV-1 induced cytopathogenicity in MT-4 cells
# Assay type: functional, organism-based, MT4
# Details: Human immunodeficiency virus 1, MT4
# Method in brief: (§1)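 MT-4 cells (1 × 10⁴/well) incubated with serial compound dilutions (200 mM DMSO stock diluted in medium), with or without HIV-1 IIIB (100 CCID₅₀/well), 4 days at 37 °C in RPMI 1640 with 10% FCS. Viable cells counted by MTT. CC₅₀ from mock-infected cells and EC₅₀ as 50% protection from virus-induced cytopathicity, run in parallel. Mean of at least two experiments.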
row,Structure (SMILES),EC50 [nM]
1,CCC(c1cc(O)nc(SC2CCCCC2)n1)c1cccc2ccccc12 (configuration not stated),180
2,CCC(c1cc(O)nc(SC(C)C)n1)c1cccc2ccccc12 (configuration not stated),1500
3,CCC(c1ccccc1)c1cc(O)nc(SC2CCCCC2)n1 (configuration not stated),1300
4,CC(C)Sc1nc(O)cc(C(C)c2cccc3ccccc23)n1 (configuration not stated),1100
5,CC(c1cc(O)nc(SC2CCCCC2)n1)c1cccc2ccccc12 (configuration not stated),140
6,CC(c1cc(O)nc(SC2CCCC2)n1)c1cccc2ccccc12 (configuration not stated),500
7,CSc1nc(O)cc(C(C)c2c(F)cccc2F)n1 (configuration not stated),180
8,CC(c1ccccc1)c1cc(O)nc(SC2CCCC2)n1 (configuration not stated),600

# Results, then the molecule that gave them:
row,EC50 [nM],Structure (SMILES)
1,18,Cc1c(O)nc(SC2CCCCC2)nc1C(C)c1c(F)cccc1F (configuration not stated)
2,2900,CC(c1cc(O)nc(SC2CCCCC2)n1)c1c(Cl)cccc1Cl (configuration not stated)
3,1000,CC(c1cc(O)nc(SC2CCCC2)n1)c1c(Cl)cccc1Cl (configuration not stated)
4,160,CC(c1cc(O)nc(SC2CCCCC2)n1)c1c(F)cccc1F (configuration not stated)
5,3600,CCC(c1cc(O)nc(SC2CCCCC2)n1)c1c(Cl)cccc1Cl (configuration not stated)
6,1000,CCC(c1cc(O)nc(SC2CCCC2)n1)c1c(Cl)cccc1Cl (configuration not stated)
7,70,CCCCSc1nc(O)cc(C(C)c2c(F)cccc2F)n1 (configuration not stated)
8,10,Cc1c(O)nc(SCC(C)C)nc1C(C)c1c(F)cccc1F (configuration not stated)
9,1000,CCC(c1ccccc1)c1cc(O)nc(SC2CCCC2)n1 (configuration not stated)
10,50,CCC(C)Sc1nc(O)c(C)c(Cc2c(F)cccc2F)n1 (configuration not stated)
11,3000,CCC(c1cc(O)nc(SC2CCCC2)n1)c1cccc2ccccc12 (configuration not stated)
12,50,CC(C)CSc1nc(O)cc(C(C)c2c(F)cccc2F)n1 (configuration not stated)

# Same assay, conditions: mt4
row,Structure (SMILES),EC50 [nM]
1,Cc1c(C(C)c2c(F)cccc2F)nc(SC2CCCC2)[nH]c1=O (stereo in doubt; [-]3w),70
2,Cc1c(C(C)c2c(F)cccc2F)nc(SC2CCCC2)[nH]c1=O (stereo in doubt; [+]3w),2

# Tested on: MT4
# Assay: Cytotoxicity against MT-4 cells.
# Assay type: functional, Homo sapiens
# Details: not given
# Method in brief: as §1
row,Structure (SMILES),CC50 [nM]
1,Cc1c(C(C)c2c(F)cccc2F)nc(SC2CCCC2)[nH]c1=O (stereo in doubt; [-]3w),200000

# Same assay, conditions: Homo sapiens, MT4
row,Structure (SMILES),CC50 [nM]
1,Cc1c(O)nc(SC2CCCCC2)nc1C(C)c1c(F)cccc1F (configuration not stated),> 200000
2,CC(c1cc(O)nc(SC2CCCCC2)n1)c1c(Cl)cccc1Cl (configuration not stated),> 200000
3,CC(c1cc(O)nc(SC2CCCC2)n1)c1c(Cl)cccc1Cl (configuration not stated),78300
4,CCC(c1cc(O)nc(SC2CCCCC2)n1)c1cccc2ccccc12 (configuration not stated),16900
5,CC(c1cc(O)nc(SC2CCCCC2)n1)c1c(F)cccc1F (configuration not stated),> 200000
6,CCC(c1cc(O)nc(SC2CCCCC2)n1)c1c(Cl)cccc1Cl (configuration not stated),> 200000
7,CCC(c1cc(O)nc(SC(C)C)n1)c1cccc2ccccc12 (configuration not stated),50000
8,Cc1c(C(C)c2c(F)cccc2F)nc(SC2CCCC2)[nH]c1=O (stereo in doubt; [+]3w),> 200000
9,CCC(c1cc(O)nc(SC2CCCC2)n1)c1c(Cl)cccc1Cl (configuration not stated),23400
10,CCCCSc1nc(O)cc(C(C)c2c(F)cccc2F)n1 (configuration not stated),> 200000
11,CCC(c1ccccc1)c1cc(O)nc(SC2CCCCC2)n1 (configuration not stated),> 200000
12,Cc1c(O)nc(SCC(C)C)nc1C(C)c1c(F)cccc1F (configuration not stated),> 200000
13,CCC(c1ccccc1)c1cc(O)nc(SC2CCCC2)n1 (configuration not stated),> 200000
14,CC(C)Sc1nc(O)cc(C(C)c2cccc3ccccc23)n1 (configuration not stated),119000
15,CC(c1cc(O)nc(SC2CCCCC2)n1)c1cccc2ccccc12 (configuration not stated),45000
16,CCC(C)Sc1nc(O)c(C)c(Cc2c(F)cccc2F)n1 (configuration not stated),> 200000
17,CC(c1cc(O)nc(SC2CCCC2)n1)c1cccc2ccccc12 (configuration not stated),93000
18,CSc1nc(O)cc(C(C)c2c(F)cccc2F)n1 (configuration not stated),20800
19,CCC(c1cc(O)nc(SC2CCCC2)n1)c1cccc2ccccc12 (configuration not stated),51000
20,CC(c1ccccc1)c1cc(O)nc(SC2CCCC2)n1 (configuration not stated),159000
21,CC(C)CSc1nc(O)cc(C(C)c2c(F)cccc2F)n1 (configuration not stated),> 200000

# Tested on: MT4
# Assay: Anti-HIV-1 activity against WTIIIB HIV-1 strain in MT-4 cells
# Assay type: functional, cell-based
# Details: Homo sapiens
row,Structure (SMILES),EC50 [nM]
1,O=C1Nc2ccc(Cl)cc2[C@@](C#CC2CC2)(C(F)(F)F)O1 [EFAVIRENZ],4
2,Cc1ccnc2c1NC(=O)c1cccnc1N2C1CC1 [NEVIRAPINE],370

# Tested on: MT4
# Assay: Anti-HIV-1 activity against Y181C HIV-1 strain in MT-4 cells
# Assay type: functional, cell-based
# Details: Homo sapiens
row,Structure (SMILES),EC50 [nM]
1,O=C1Nc2ccc(Cl)cc2[C@@](C#CC2CC2)(C(F)(F)F)O1 [EFAVIRENZ],25
2,Cc1ccnc2c1NC(=O)c1cccnc1N2C1CC1 [NEVIRAPINE],> 30000

# Biological target: Human immunodeficiency virus type 1 reverse transcriptase (Human immunodeficiency virus 1, UniProt Q72547)
# Assay: Inhibitory activity against HIV-1 recombinant reverse transcriptase.
# Details: not given
row,Structure (SMILES),IC50 [nM]
1,CCC(c1cc(O)nc(SC2CCCCC2)n1)c1cccc2ccccc12 (configuration not stated),1400
2,Cc1c(C(C)c2c(F)cccc2F)nc(SC2CCCC2)[nH]c1=O (stereo in doubt; [-]3w),1000
3,CCC(c1cc(O)nc(SC(C)C)n1)c1cccc2ccccc12 (configuration not stated),800
4,Cc1c(C(C)c2c(F)cccc2F)nc(SC2CCCC2)[nH]c1=O (stereo in doubt; [+]3w),8
5,CCC(c1ccccc1)c1cc(O)nc(SC2CCCCC2)n1 (configuration not stated),3700
6,CCC(c1ccccc1)c1cc(O)nc(SC2CCCC2)n1 (configuration not stated),> 10000
7,CC(C)Sc1nc(O)cc(C(C)c2cccc3ccccc23)n1 (configuration not stated),5800
8,CC(c1cc(O)nc(SC2CCCCC2)n1)c1cccc2ccccc12 (configuration not stated),2600
9,CC(c1cc(O)nc(SC2CCCC2)n1)c1cccc2ccccc12 (configuration not stated),400
10,CSc1nc(O)cc(C(C)c2c(F)cccc2F)n1 (configuration not stated),200
11,CC(c1ccccc1)c1cc(O)nc(SC2CCCC2)n1 (configuration not stated),2100

# Tested on: MT4
# Assay: CC50/EC50 ratio of the compound
# Assay type: functional
# Details: not given
# Method in brief: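 Selectivity index, calculated as CC₅₀/EC₅₀. Both values come from the parallel MTT readout in mock-infected and HIV-1 IIIB-infected MT-4 cells (4-day incubation at 37 °C).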
row,Structure (SMILES),Selectivity index
1,Cc1c(O)nc(SC2CCCCC2)nc1C(C)c1c(F)cccc1F (configuration not stated),>11111
2,CC(c1cc(O)nc(SC2CCCCC2)n1)c1c(Cl)cccc1Cl (configuration not stated),>69
3,CC(c1cc(O)nc(SC2CCCC2)n1)c1c(Cl)cccc1Cl (configuration not stated),78.3
4,CCC(c1cc(O)nc(SC2CCCCC2)n1)c1cccc2ccccc12 (configuration not stated),94
5,Cc1c(C(C)c2c(F)cccc2F)nc(SC2CCCC2)[nH]c1=O (stereo in doubt; [-]3w),>286
6,CC(c1cc(O)nc(SC2CCCCC2)n1)c1c(F)cccc1F (configuration not stated),>1250
7,CCC(c1cc(O)nc(SC2CCCCC2)n1)c1c(Cl)cccc1Cl (configuration not stated),>55.5
8,CCC(c1cc(O)nc(SC(C)C)n1)c1cccc2ccccc12 (configuration not stated),33.3
9,Cc1c(C(C)c2c(F)cccc2F)nc(SC2CCCC2)[nH]c1=O (stereo in doubt; [+]3w),>100000
10,CCC(c1cc(O)nc(SC2CCCC2)n1)c1c(Cl)cccc1Cl (configuration not stated),23.4
11,CCCCSc1nc(O)cc(C(C)c2c(F)cccc2F)n1 (configuration not stated),2857
12,CCC(c1ccccc1)c1cc(O)nc(SC2CCCCC2)n1 (configuration not stated),>154
13,Cc1c(O)nc(SCC(C)C)nc1C(C)c1c(F)cccc1F (configuration not stated),>20000
14,CCC(c1ccccc1)c1cc(O)nc(SC2CCCC2)n1 (configuration not stated),>200
15,CC(C)Sc1nc(O)cc(C(C)c2cccc3ccccc23)n1 (configuration not stated),108
16,CC(c1cc(O)nc(SC2CCCCC2)n1)c1cccc2ccccc12 (configuration not stated),321.4
17,CCC(C)Sc1nc(O)c(C)c(Cc2c(F)cccc2F)n1 (configuration not stated),>4000
18,CC(c1cc(O)nc(SC2CCCC2)n1)c1cccc2ccccc12 (configuration not stated),186
19,CSc1nc(O)cc(C(C)c2c(F)cccc2F)n1 (configuration not stated),115
20,CCC(c1cc(O)nc(SC2CCCC2)n1)c1cccc2ccccc12 (configuration not stated),17
21,CC(c1ccccc1)c1cc(O)nc(SC2CCCC2)n1 (configuration not stated),333
22,CC(C)CSc1nc(O)cc(C(C)c2c(F)cccc2F)n1 (configuration not stated),>4000

# Tested on: not listed separately
# Assay: Y181C/WTIIIB ratio of the compound
# Assay type: functional
# Details: not given
# Method in brief: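 Fold resistance, given as the EC₅₀ against Y181C mutant HIV-1 divided by the EC₅₀ against wild-type IIIB. Each EC₅₀ is the dose giving 50% protection of MT-4 cells from virus-induced cytopathicity, read by MTT.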
row,Structure (SMILES),Fold resistance
1,O=C1Nc2ccc(Cl)cc2[C@@](C#CC2CC2)(C(F)(F)F)O1 [EFAVIRENZ],6
